Screening results from PubChem.
INS-1E rescue: INS-1E beta cell protection from cytokine death | INS-1E cytokine-induced death, ATP luminescence, 48 h; normalised: neutral wells 0, positive control 100 | hit rate 0.1% among 20,000 | protection from cytokine-induced ATP loss, % at 10 µM;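 active = mean replicate protection from cytokine-induced ATP loss at least 50% and at least 75% of replicates each reaching 50%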
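assay system = INS-1E rat insulinoma cells | amount = 8000 cells per well | medium = phenol-red-free RPMI with 5% fetal bovine serum | doses = one compound concentration, pin transfer | timing = 48 h cytokine plus compound treatment, 10 min reagent incubation | also added = IL-1β, TNF-α and IFN-γ cytokine mix | signal = CellTiter-Glo luminescence measuring cellular ATP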
A1 apoptosis 2: blocks A1, raising caspase activity; caspase activation, % (no concentration beside the values); MEF A1-2A-BIM cells, caspase-Glo luminescence, 3 h; percent of clofoctol response, DMSO zero; AID 2465; 24,000 tested, under 10 active; in the data active = caspase activation above about 5.9%
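Material: A1-2A-BIM-expressing MEF cells. Buffer or medium: RPMI-1640 plus 10% FBS. Incubation: cells settled overnight, compound exposure 3 h at 37 °C, 5% CO2. Signal: Caspase-Glo 3/7 luminescence, 1 h at room temperature.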
T cruzi HTS: intracellular Trypanosoma cruzi inhibition | intracellular Trypanosoma cruzi in host cells, plate reader | activity score (inhibition), % at 5.01 µM | hit rate 4.9% among 22,000 | AID 651903; in the data active = activity score above about 55%;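 also: parasites and compound incubated about four days before reading; 0% = median of neutral control wells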
Numbers without * were called inactive. This is one part of a sample in which hits are shown more often than they occur.

For C[C@@H]1CN([C@H](C)CO)C(=O)c2cc(NC(=O)NC3CCCCC3)ccc2O[C@@H]1CN(C)Cc1ccc2c(c1)OCO2 the results were INS-1E rescue 1.1, A1 apoptosis 2 0.1 and T cruzi HTS -15.9.
For C[C@H](CO)N1C[C@H](C)[C@H](CN(C)Cc2ccc(C(=O)O)cc2)Oc2ccc(NC(=O)CCN3CCOCC3)cc2CC1=O the results were INS-1E rescue 10.2, A1 apoptosis 2 -0.1 and T cruzi HTS -32.9.
`C[C@H](CO)N1C[C@H](C)[C@@H](CN(C)Cc2ccc(-c3ccccc3)cc2)Oc2c(NC(=O)C3CC3)cccc2C1=O` gave INS-1E rescue -52.7 and T cruzi HTS 69.1*.
Screening C[C@H](CO)N1C[C@H](C)[C@H](CN(C)Cc2ccc(Oc3ccccc3)cc2)Oc2ccc(NC(=O)C3CCCCC3)cc2CC1=O returned INS-1E rescue -39.5 and T cruzi HTS 49.9.
For C[C@@H]1CN([C@H](C)CO)C(=O)c2cccc(NC(=O)c3ccncc3)c2O[C@H]1CN(C)Cc1ccc(Oc2ccccc2)cc1 the results were INS-1E rescue -25.6, A1 apoptosis 2 0.0 and T cruzi HTS 84.6*.
`Cc1noc(C)c1S(=O)(=O)Nc1ccc2c(c1)C(=O)N([C@@H](C)CO)C[C@H](C)[C@@H](CN(C)C(=O)NC1CCCCC1)OCCCC[C@H](C)O2` gave A1 apoptosis 2 1.0.
Screening C[C@H](CO)N1C[C@H](C)[C@H](CN(C)C(=O)Nc2cccc3ccccc23)Oc2ncc(-c3ccc(F)cc3)cc2C1=O returned INS-1E rescue -3.2, A1 apoptosis 2 1.4 and T cruzi HTS 33.1.
For C[C@H](CO)N1C[C@H](C)[C@H](CN(C)Cc2ccc(C(F)(F)F)cc2)Oc2ccc(NC(=O)c3ccncc3)cc2CC1=O the results were INS-1E rescue -8.0, A1 apoptosis 2 0.3 and T cruzi HTS 38.2.
For CC(C)COC(=O)N(C)C[C@@H]1OCc2cn(nn2)CCCC(=O)N([C@H](C)CO)C[C@@H]1C the results were A1 apoptosis 2 0.2 and T cruzi HTS -2.5.
For CC(C)NC(=O)Nc1ccc2c(c1)C(=O)N([C@H](C)CO)C[C@@H](C)[C@@H](CN(C)C(=O)Nc1ccc(C(F)(F)F)cc1)O2 the results were INS-1E rescue -2.8 and T cruzi HTS 1.0.
`C[C@H]1CN([C@@H](C)CO)C(=O)c2cccc(NC(=O)C3CC3)c2O[C@@H]1CN(C)Cc1ccc(Oc2ccccc2)cc1` gave INS-1E rescue -26.8 and T cruzi HTS 67.8*.
`C[C@H](CO)N1C[C@H](C)[C@H](CN(C)S(=O)(=O)c2ccc(C#N)cc2)Oc2ncc(-c3cccc(C(F)(F)F)c3)cc2C1=O` gave A1 apoptosis 2 0.3 and T cruzi HTS 9.7.
C[C@@H]1CN([C@H](C)CO)C(=O)c2cc(NS(=O)(=O)c3ccc(F)cc3)ccc2O[C@@H]1CN(C)Cc1ccc(C(=O)Nc2ccccc2N)cc1 was read as INS-1E rescue 7.6 and T cruzi HTS 15.6.
For C[C@H]1CN([C@@H](C)CO)C(=O)c2cccc(NS(=O)(=O)c3ccc(F)cc3)c2O[C@H]1CN(C)Cc1ccc(C(=O)Nc2ccccc2N)cc1 the results were INS-1E rescue -17.8, A1 apoptosis 2 0.1 and T cruzi HTS 60.4*.
C[C@@H]1CCCCO[C@@H](CN(C)Cc2ccccc2)[C@H](C)CN([C@@H](C)CO)C(=O)c2cc(NC(=O)Nc3ccccc3)ccc2O1 was read as A1 apoptosis 2 0.1.
`Cc1ccc(S(=O)(=O)Nc2ccc3c(c2)CC(=O)N([C@@H](C)CO)C[C@H](C)[C@@H](CN(C)Cc2ccc(C(=O)Nc4ccccc4N)cc2)O3)cc1` gave INS-1E rescue 8.3, A1 apoptosis 2 0.5 and T cruzi HTS 50.0.
COc1ccc(S(=O)(=O)Nc2ccc3c(c2)CC(=O)N([C@H](C)CO)C[C@H](C)[C@H](CN(C)Cc2ccc(C(=O)Nc4ccccc4N)cc2)O3)cc1 was read as INS-1E rescue 53.0*, A1 apoptosis 2 0.0 and T cruzi HTS 59.2*.
For COc1ccc(NC(=O)Nc2ccc3c(c2)CC(=O)N([C@@H](C)CO)C[C@H](C)[C@@H](CN(C)C(=O)Nc2c(C)noc2C)O3)cc1 the results were INS-1E rescue 0.8, A1 apoptosis 2 -1.1 and T cruzi HTS 1.1.
`COc1ccc(NC(=O)Nc2ccc3c(c2)CC(=O)N([C@@H](C)CO)C[C@H](C)[C@@H](CN(C)Cc2ccc(Oc4ccccc4)cc2)O3)cc1` gave INS-1E rescue -39.6, A1 apoptosis 2 0.2 and T cruzi HTS 62.5*.
`C[C@H](CO)N1C[C@H](C)[C@H](CN(C)Cc2ccc(-c3ccccc3)cc2)Oc2ccc(NC(=O)NC3CCCCC3)cc2CC1=O` gave INS-1E rescue -20.5 and T cruzi HTS 39.0.
`C[C@@H]1CN([C@@H](C)CO)C(=O)Cc2cc(NC(=O)CCCN(C)C)ccc2O[C@@H]1CN(C)C` gave A1 apoptosis 2 0.2.
`C[C@H]1CN([C@@H](C)CO)C(=O)Cc2cc(NC(=O)Nc3ccc(C(F)(F)F)cc3)ccc2O[C@@H]1CN(C)S(=O)(=O)c1ccc(F)cc1` gave INS-1E rescue 0.5, A1 apoptosis 2 0.7 and T cruzi HTS 35.3.
C[C@H](CO)N1C[C@H](C)[C@H](CN(C)Cc2ccncc2)Oc2ncc(-c3cc4ccccc4o3)cc2C1=O was read as T cruzi HTS 39.6.
For C[C@@H]1CN([C@@H](C)CO)C(=O)c2cccc(NC(=O)C3CCCCC3)c2O[C@H]1CN(C)Cc1ccc(-c2ccccc2)cc1 the results were INS-1E rescue -38.7 and T cruzi HTS 71.4*.
For C[C@H]1CN([C@@H](C)CO)C(=O)c2cccc(NC(=O)c3ccncc3)c2O[C@H]1CN(C)Cc1ccc(C(F)(F)F)cc1 the results were INS-1E rescue 1.8, A1 apoptosis 2 0.1 and T cruzi HTS 83.7*.
Screening C[C@H](CO)N1C[C@H](C)[C@@H](CN(C)Cc2ccc(Oc3ccccc3)cc2)Oc2c(NC(=O)Nc3ccc4c(c3)OCO4)cccc2C1=O returned INS-1E rescue -45.7 and T cruzi HTS 27.5.
Screening O=C(O)C1=C[C@H](c2coc3ccccc3c2=O)C[C@H](OCc2ccc(CO)cc2)O1 returned A1 apoptosis 2 -0.2.
C[C@H](CO)N1C[C@H](C)[C@H](CN(C)C(=O)Nc2ccc(F)cc2)OCCCC[C@H](C)Oc2ccc(NC(=O)Nc3ccc(F)cc3)cc2C1=O was read as A1 apoptosis 2 0.3.
`C[C@H](CO)N1C[C@H](C)[C@H](CN(C)C(=O)NC2CCCCC2)Oc2c(NC(=O)Nc3cccc4ccccc34)cccc2C1=O` gave INS-1E rescue -35.4, A1 apoptosis 2 0.7 and T cruzi HTS 63.1*.
`C[C@@H]1CCCCO[C@@H](CN(C)Cc2ccc(C(=O)Nc3ccccc3N)cc2)[C@@H](C)CN([C@H](C)CO)C(=O)c2cc(NS(C)(=O)=O)ccc2O1` gave INS-1E rescue -14.6, A1 apoptosis 2 -0.3 and T cruzi HTS 56.3*.
Cc1ccc(S(=O)(=O)Nc2ccc3c(c2)CC(=O)N([C@H](C)CO)C[C@H](C)[C@H](CN(C)Cc2ccccc2)O3)cc1 was read as INS-1E rescue -9.0, A1 apoptosis 2 -1.0 and T cruzi HTS 41.5.
C[C@H](CO)N1C[C@H](C)[C@H](CN(C)Cc2ccc(C(F)(F)F)cc2)Oc2c(NC(=O)c3ccc(-c4nccs4)cc3)cccc2C1=O was read as INS-1E rescue -26.6 and T cruzi HTS 42.8.
